FGF22 binding: binders of human FGF22 protein, primary screen, FGF22 synaptogenesis inhibitor project, biophysical, thermal shift, single point; Fibroblast growth factor 22 (Homo sapiens), Q9HCT0; 340,000 compounds, 1.5% hits; activity (Tm shift, normalised), % at 9.99 µM; AID 651658, 2012; recombinant FGF22 thermal shift, SYPRO orange fluorescence; percent of sucrose octasulfate shift, DMSO zero;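 active = mean Tm shift, scaled 0 neutral to 100 positive control, at about 1.3% or above, every replicate too, limit read from the data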
Env fusion inh: inhibitors of HIV-1 Env-driven cell-cell fusion, primary screen, HeLa-JRFL effector, CEM21 target cells, luciferase. inhibition, % at 12.3 µM. 360,000 compounds, 1.1% hits;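 active = mean replicate inhibition score of at least 50 and every replicate individually at or above 50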;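 note: 0% = plate neutral controls and 100% = maraviroc near 300 nM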
E-selectin induc: E-selectin induction in HUVECs, primary screen, imaging, HUVEC, immunofluorescence imaging, single point. activation, % at 7.58 µM. 260,000 compounds, 0.37% hits. P16581. AID 686992, 2013. normalized: neutral wells 0, TNF-alpha wells 100;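 active = mean E-selectin-positive cell signal at least 10% of the positive control, reached in at least 60% of replicates, without over 20% cell loss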
Target sequence (P16581 whole entry, looked up): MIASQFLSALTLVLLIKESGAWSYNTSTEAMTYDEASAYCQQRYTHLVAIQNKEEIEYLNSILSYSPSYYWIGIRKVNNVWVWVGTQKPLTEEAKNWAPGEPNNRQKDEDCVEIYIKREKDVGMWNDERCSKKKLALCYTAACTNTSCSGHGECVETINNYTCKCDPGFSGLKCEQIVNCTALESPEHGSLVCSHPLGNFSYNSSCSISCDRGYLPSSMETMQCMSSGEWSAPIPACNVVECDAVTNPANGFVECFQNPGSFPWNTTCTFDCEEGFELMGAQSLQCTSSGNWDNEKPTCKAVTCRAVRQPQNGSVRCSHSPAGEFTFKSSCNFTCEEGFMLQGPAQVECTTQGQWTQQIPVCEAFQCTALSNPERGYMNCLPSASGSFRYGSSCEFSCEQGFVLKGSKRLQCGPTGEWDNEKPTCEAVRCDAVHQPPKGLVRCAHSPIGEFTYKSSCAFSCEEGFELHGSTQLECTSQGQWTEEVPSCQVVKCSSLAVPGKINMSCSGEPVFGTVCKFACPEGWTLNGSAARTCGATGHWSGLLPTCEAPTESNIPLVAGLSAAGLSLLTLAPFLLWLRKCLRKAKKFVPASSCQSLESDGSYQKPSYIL
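Test system: HUVEC | Signal: Immunofluorescence imaging | Read-out: Percent E-selectin-positive cells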
F508del corr: F508del CFTR correction, initial screen, CFBE line, single point; CFBE cells, YFP halide quenching; stimulated with forskolin plus potentiator P3; % fluorescence drop versus neutral controls; activity (quench increase), % at 7.58 µM; 350,000 compounds, 0.36% hits; AID 720511, 2013;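 active = mean added fluorescence quench of at least 8% versus neutral control, with both replicates also reaching 8%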;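 note: cells transiently co-express mutant CFTR-F508del with the halide-sensitive YFP; corrector assay measuring rescue of mutant channel to the surface after 24 h compound exposure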
S100A4 inh HTS: inhibitors of S100A4-myosin IIA peptide binding, primary screen, biochemical, fluorescence polarization, TAMRA-MyoIIA peptide; Protein S100-A4 (Homo sapiens), P26447; AID 652163, 2013; 360,000 compounds, 0.14% hits; inhibition, % at 10.7 µM;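 active = mean inhibition of at least 70% across replicates, with every replicate also reaching that level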
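assay system = human S100A4 monomer with TAMRA-labelled myosin IIA peptide | also added = labelled myosin peptide probe, 5 nM | incubation = 5 min between mix addition and reading | control set = DMSO and TFP controls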
The depositor's hits bear a star; i = inactive; . = no result shown; [ ] = remark or other dose. A selection: hits, their analogues and other compounds. The true share with any hit is near 2.7%.

SMILES | FGF22 binding | Env fusion inh | E-selectin induc | F508del corr | S100A4 inh HTS
O=C(CSc1nc2[nH]ncc2c(=O)[nH]1)Nc1ccc(Cl)cc1 | 0 | . | . | 2 | -2
Cc1ccc(-c2csc(NC(=O)C3CCN(S(=O)(=O)c4cccs4)CC3)n2)cc1 | . | 63* | . | . | .
C[C@@H]1CN([C@H](C)CO)C(=O)c2cc(C3=CCCC3)cnc2O[C@@H]1CN(C)Cc1cccnc1 | 0 | 1[16.7 µM] | 0 | 0 | -30
COc1ccc2c3c([nH]c2c1)[C@@H](CO)N(C(=O)Nc1cccc(F)c1)CC31CN(S(=O)(=O)c2cccc(C)c2)C1 | 0 | 80*[16.7 µM] | 1 | 1 | -16
CCOc1ccc(C(=O)COC(=O)c2cc(=O)[nH]c3ccccc23)cc1 | -1 | 0 | . | -1 | -1
CC(=O)c1cccc(CN2CCN(C(C)C)C(CCO)C2)c1 (configuration not stated) | 44* | -16 | 0 | 2 | -1
Cc1ccccc1S(=O)(=O)N1[C@H](C#N)[C@H](c2ccc(C#CC3CCCC3)cc2)[C@H]1CO | . | . | 1 | 2 | -4
C[C@@H]1CN([C@H](C)CO)C(=O)c2cc(NC(=O)c3ccncc3)ccc2O[C@@H](C)CCCCO[C@@H]1CN(C)S(=O)(=O)c1cccs1 | 0 | 8[16.7 µM] | . | 1 | -10
COC(=O)c1ccc(C(=O)NC2CCCc3c2cnn3-c2ccc(C)c(C)c2)cc1 (configuration not stated) | 0 | 72* | 0 | 10* | -1
C[C@@H]1CN([C@H](C)CO)C(=O)c2cc(NS(=O)(=O)c3ccc(Cl)cc3)ccc2O[C@H]1CN(C)C(=O)Nc1cccc2ccccc12 | 0 | 0[16.7 µM] | 0 | -2 | 3
COc1ccc(/C=C(/NC(=O)c2ccccc2)C(=O)N2CCCC2)cc1OC | 42 | 1 | . | 2 | 0
C[C@@H]1CN([C@@H](C)CO)S(=O)(=O)c2ccc(-c3ccccc3)cc2O[C@H]1CN(C)Cc1ccccc1 | . | 55*[16.7 µM] | -2 | 1 | .
CCOC(=O)C1(CCCc2ccccc2)CCN(C(=O)c2cnc(C)cn2)CC1 | 44* | 22 | . | -2 | -6
CC1Cc2nc(SCC(=O)c3ccccc3)n(Cc3ccccc3)c(=O)c2S1 (configuration not stated) | 0 | 25 | . | -2 | -3
C[C@H]1CN([C@@H](C)CO)C(=O)c2cc(NC(=O)CCC(F)(F)F)ccc2O[C@H]1CN(C)C(=O)Nc1ccc(F)cc1 | 0 | . | 0 | -1 | -1
COc1ccc(C2NC(=S)NC3=C2CCCC3=C2SCCS2)cc1 (configuration not stated) | 0 | i | . | 11* | -7
CC(=O)N1c2c(cc(Br)cc2S(=O)(=O)NCc2cccnc2)CC1C (configuration not stated) | . | -71 | . | . | .
CN(C)c1ccc2c(c1)[C@H]1C[C@H](CC(=O)N3CCCCC3)O[C@@H](CO)[C@H]1O2 | . | . | 1 | 1 | 0
C[C@H](CO)N1C[C@H](C)[C@@H](CN(C)S(=O)(=O)c2cccs2)OCCCC[C@H](C)Oc2ccc(NS(C)(=O)=O)cc2C1=O | -1 | -82[16.7 µM] | 0 | 1 | 106*
CCCc1nc(SC2CCCC2)c2c(=O)n(C)c(=O)n(C)c2n1 | 0 | 1 | 0 | 8.1* | 4
Fc1ccc(C(CNC(=S)NC2CCCCC2)N2CCOCC2)cc1 (configuration not stated) | 43* | 0 | . | 1 | -1
Cc1cccc(C)c1NC(=O)CCCSc1nnc(-c2ccc(Cl)cc2)n1-c1ccccc1 | 0 | 79* | . | . | -2
CC(C)(C)[S@](=O)N1Cc2cc(C(=O)N3CCc4ccccc4C3)nc(-c3cccc(-c4cccnc4)c3)c2[C@@H]1CCO | 0 | 0[16.7 µM] | 0 | 0 | -8
CCn1c(SCc2nc3ccccc3[nH]2)nnc1-c1ccncc1 | . | . | . | . | -5
Cc1ccc(S(=O)(=O)N(C)C[C@H]2Oc3ccc(NC(=O)Nc4ccc5c(c4)OCO5)cc3CC(=O)N([C@H](C)CO)C[C@H]2C)cc1 | 1 | 8[16.7 µM] | 2 | -2 | -1
SMILES | FGF22 binding | Env fusion inh | E-selectin induc | F508del corr | S100A4 inh HTS
CCCN1C[C@@H](C)[C@H](OC)CN(C)C(=O)c2ccc(NC(=O)c3ccccn3)cc2OC[C@H]1C | . | . | . | -2 | .
N#Cc1cccc(NS(=O)(=O)c2ccc(S(=O)(=O)N3CCOCC3)cc2)c1 | 0 | 0 | . | -3 | -2
C[C@@H]1CCCCO[C@@H](CN(C)C)[C@H](C)CN([C@@H](C)CO)C(=O)c2cc(NC(=O)Cc3ccccc3)ccc2O1 | . | -4[16.7 µM] | 0 | -2 | .
COc1ccc(CN(C)C[C@@H]2Oc3ccc(NS(=O)(=O)c4ccc(C)cc4)cc3C(=O)N([C@@H](C)CO)C[C@H]2C)cc1 | 0 | . | 0 | 1 | -3
CNC(=O)c1cc(Oc2ccc(NC(=O)Nc3ccc(Cl)c(C(F)(F)F)c3)cc2)ccn1 | 0 | 62* | 0 | -3 | 17
CCOC(=O)C1CCCN(C(=O)c2c(-c3ccccc3)noc2C)CC1 (configuration not stated) | 0 | -38 | 0 | 1 | -4
Cc1nn(C2CCS(=O)(=O)C2)c(Cl)c1/C=C/C(=O)OCC(=O)c1cc(C)n(-c2ccc(F)cc2)c1C (configuration not stated) | 1 | 55* | 0 | 1 | -3
COc1ccc(C(O)(C2CCCCC2)C(CN2CCOCC2)c2ccccc2)cc1 (configuration not stated) | 0 | 74* | . | -2 | 5
Cc1ccc(CNc2nc(C)nc3sc4c(c23)CCC4)cc1 | . | 74* | . | . | .
Cn1c(=O)c2c(ncn2Cc2ccc(Cl)c(Cl)c2)n(C)c1=O | . | 66* | . | . | .
C[C@@H]1CCCCO[C@H](CN(C)C(=O)CCC(F)(F)F)[C@H](C)CN([C@@H](C)CO)C(=O)c2cc(NS(=O)(=O)c3ccc(F)cc3)ccc2O1 | 0 | 39[16.7 µM] | . | 0 | -2
C[C@H]1CN([C@@H](C)CO)C(=O)Cc2cc(NS(C)(=O)=O)ccc2O[C@@H]1CN(C)Cc1ccncc1 | 0 | -9[16.7 µM] | 449* | 1 | 6
C[C@H]1CN([C@@H](C)CO)C(=O)c2cc(NS(=O)(=O)c3cccs3)ccc2O[C@H]1CN(C)C(=O)NC1CCCCC1 | 0 | . | . | 2 | -9
CC(C)C#Cc1ccc2c(c1)O[C@H](CN(C)C(=O)c1cnccn1)[C@H](C)CN([C@H](C)CO)S2(=O)=O | 0 | 4[16.7 µM] | 1 | 2 | -3

Screens (PubChem BioAssay)
